Key:
Type in all cases: functional
H4 [1] = test: Increase in light chain 3-GFP+ autophagosome vesicle area per cell in human H4 cells at 3.4 uM after 24 hrs by high throughput fluorescence microscopy relative to control
How it was run: (§1)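 H4 cells stably expressing LC3-GFP, seeded in 96-well plates and exposed to compound for 24 h; fixed in 4% paraformaldehyde, nuclei stained with 3 μg/ml DAPI. Automated fluorescence microscopy scored number, size and intensity of LC3-GFP spots; values expressed relative to DMSO-treated wells, rapamycin positive control. Triplicate wells, mean ± SD; experiments repeated three times.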

H4 [2] = test: Increase in light chain 3-GFP+ autophagosome vesicle number per cell in human H4 cells at 3.4 uM after 24 hrs by high throughput fluorescence microscopy relative to control; how it was run: as §1
H4 [3] = test: Increase in light chain 3-GFP+ autophagosome vesicle intensity per cell in human H4 cells at 3.4 uM after 24 hrs by high throughput fluorescence microscopy relative to control; how it was run: as §1
H4 [4] = test: Increase in FYVE-RFP+ vesicle intensity per cell in human H4 cells after 2 hrs relative to control; set-up: concentration or dose not given beside the values
How it was run: (§2)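 H4 cells stably expressing FYVE-RFP (H4-FYVE), grown in DMEM with 10% FBS, penicillin/streptomycin and 2 mM L-glutamine at 37°C, 5% CO2, seeded in 96-well plates and exposed to compound. Fixed in 4% paraformaldehyde, nuclei stained with 3 μg/ml DAPI, FYVE-RFP+ vesicles quantified by high-throughput fluorescence microscopy against DMSO control. Triplicate wells, mean ± SD.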

H4 [5] = test: Increase in FYVE-RFP+ vesicle intensity per cell in human H4 cells after 4 hrs relative to control; set-up: concentration or dose not given beside the values; how it was run: as §2
H4 [6] = test: Increase in FYVE-RFP+ vesicle intensity per cell in human H4 cells after 8 hrs relative to control; set-up: concentration or dose not given beside the values; how it was run: as §2
H4 [7] = test: Increase in long-lived protein degradation in human H4 cells after 1 hr relative to control; set-up: concentration or dose not given beside the values
H4 [8] = test: Increase in long-lived protein degradation in human H4 cells after 2 hrs relative to control; set-up: concentration or dose not given beside the values
H4 [9] = test: Increase in long-lived protein degradation in human H4 cells after 4 hrs relative to control; set-up: concentration or dose not given beside the values
H4 [10] = test: Increase in long-lived protein degradation in human H4 cells after 24 hrs relative to control; set-up: concentration or dose not given beside the values
H4 [11] = test: Induction of light chain 3-GFP level in human H4 cells at 3.4 uM after 24 hrs by high throughput fluorescence microscopy relative to control
How it was run: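 H4 cells stably expressing LC3-GFP, kept in DMEM/10% FBS at 37°C, 5% CO2, were seeded in 96-well plates and exposed to compound for 24 h. Cells were then fixed in 4% paraformaldehyde and stained with 3 μg/ml DAPI. Automated fluorescence microscopy scored the number, size and intensity of LC3-GFP spots. Values are percent of DMSO wells, in triplicate, mean ± SD. Rapamycin served as positive control.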

H4 [12] = test: Increase in light chain 3-GFP+ autophagosome vesicle area per cell in human H4 cells at 3.6 uM after 24 hrs by high throughput fluorescence microscopy relative to control
How it was run: (§3)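 H4 cells stably expressing LC3-GFP, seeded in 96-well plates and exposed to compound for 24 h; screening concentrations were 3–12 μM, with rapamycin 0.22 μM and bafilomycin A1 0.40 μM. Cells fixed in 4% paraformaldehyde and stained with 3 μg/ml DAPI. Number, size and intensity of LC3-GFP spots measured by high-throughput fluorescence microscopy and expressed as percent of DMSO-treated wells. Rapamycin was the positive control. Triplicate wells, mean ± SD; experiments repeated three times.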

H4 [13] = test: Increase in light chain 3-GFP+ autophagosome vesicle number per cell in human H4 cells at 3.6 uM after 24 hrs by high throughput fluorescence microscopy relative to control
How it was run: (§4)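 H4 cells stably expressing LC3-GFP were grown in DMEM with 10% FBS and 2 mM L-glutamine at 37°C, 5% CO2. They were exposed to each compound for 24 h, with DMSO as negative and rapamycin as positive control. Cells were then fixed in 4% paraformaldehyde and stained with 3 μg/ml DAPI. High-throughput fluorescence imaging scored LC3-GFP spot number, size and intensity, expressed relative to DMSO. Mean ± SD of triplicates; experiments repeated three times.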

H4 [14] = test: Increase in light chain 3-GFP+ autophagosome vesicle intensity per cell in human H4 cells at 3.6 uM after 24 hrs by high throughput fluorescence microscopy relative to control; how it was run: as §3
H4 [15] = test: Decrease in FYVE-RFP+ vesicle intensity per cell in human H4 cells after 2 hrs relative to control; set-up: concentration or dose not given beside the values; how it was run: as §2
H4 [16] = test: Decrease in FYVE-RFP+ vesicle intensity per cell in human H4 cells after 4 hrs relative to control; set-up: concentration or dose not given beside the values; how it was run: as §2
H4 [17] = test: Decrease in FYVE-RFP+ vesicle intensity per cell in human H4 cells after 8 hrs relative to control; set-up: concentration or dose not given beside the values; how it was run: as §2
H4 [18] = test: Induction of light chain 3-GFP level in human H4 cells at 3.6 uM after 24 hrs by high throughput fluorescence microscopy relative to control
How it was run: (§5)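 H4 cells stably expressing LC3-GFP, grown in DMEM with 10% FBS, penicillin/streptomycin and 2 mM L-glutamine at 37°C, 5% CO2. Cells were seeded in 96-well plates and exposed to library compounds at 3–12 μM for 24 h, then fixed in 4% paraformaldehyde and stained with 3 μg/ml DAPI. LC3-GFP spot number, size and intensity were measured by high-throughput fluorescence microscopy and expressed relative to DMSO. Triplicates, mean ± SD.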

H4 [19] = test: Increase in light chain 3-GFP+ autophagosome vesicle area per cell in human H4 cells at 7.0 uM after 24 hrs by high throughput fluorescence microscopy relative to control; how it was run: as §3
H4 [20] = test: Increase in light chain 3-GFP+ autophagosome vesicle intensity per cell in human H4 cells at 7.0 uM after 24 hrs by high throughput fluorescence microscopy relative to control; how it was run: as §4
H4 [21] = test: Effect on FYVE-RFP+ vesicle intensity per cell in human H4 cells after 2 hrs relative to control; set-up: concentration or dose not given beside the values; how it was run: as §2
H4 [22] = test: Effect on FYVE-RFP+ vesicle intensity per cell in human H4 cells after 4 hrs relative to control; set-up: concentration or dose not given beside the values; how it was run: as §2
H4 [23] = test: Effect on FYVE-RFP+ vesicle intensity per cell in human H4 cells after 8 hrs relative to control; set-up: concentration or dose not given beside the values; how it was run: as §2
H4 [24] = test: Induction of light chain 3-GFP level in human H4 cells at 7.0 uM after 24 hrs by high throughput fluorescence microscopy relative to control; how it was run: as §5
H4 [25] = test: Increase in light chain 3-GFP+ autophagosome vesicle number per cell in human H4 cells at 7.0 uM after 24 hrs by high throughput fluorescence microscopy relative to control; how it was run: as §4

Molecule CO[C@@H]1C[C@@H](C[C@H]2CC[C@H](C)[C@H]([C@@H](C)C(=O)O)O2)O[C@]2(O[C@](C)([C@H]3CC[C@@](C)([C@@H]4O[C@@H]([C@H]5O[C@@](O)(CO)[C@H](C)C[C@@H]5C)C[C@@H]4C)O3)C[C@H]2C)[C@@H]1C [NIGERICIN] has an Activity (H4 [1]) of 551.04%, an Activity (H4 [2]) of 375.67% and an Activity (H4 [3]) of 747.88%. It also gave an Activity (H4 [4]) of 148.43%, an Activity (H4 [5]) of 145.4% and an Activity (H4 [6]) of 140.54%. It also gave an Activity (H4 [7]) of 91.75%, an Activity (H4 [8]) of 88.14% and an Activity (H4 [9]) of 96.9%. It also gave an Activity (H4 [10]) of 95.98% and an Activity (H4 [11]) of 106.9%.

CC[C@@]1([C@@H]2O[C@@H]([C@H]3O[C@@](O)(CO)[C@H](C)C[C@@H]3C)C[C@@H]2C)CC[C@H]([C@]2(C)CC[C@]3(C[C@H](O)[C@@H](C)[C@@H]([C@@H](C)[C@@H](OC)[C@H](C)C(=O)O)O3)O2)O1 [MONENSIN] showed an Activity (H4 [12]) of 418.31%, an Activity (H4 [13]) of 312.92% and an Activity (H4 [14]) of 639.29%. The Activity (H4 [15]) was 81.22%, the Activity (H4 [16]) was 66.44% and the Activity (H4 [17]) was 59.14%. The Activity (H4 [7]) was 107.28%, the Activity (H4 [8]) was 123.64% and the Activity (H4 [9]) was 109.16%. The Activity (H4 [10]) was 107.54% and the Activity (H4 [18]) was 92.38%.

Work on COC(=O)C1=C(C)NC(C)=C([N+](=O)[O-])C1c1ccccc1C(F)(F)F (stereo not drawn) yielded an Activity (H4 [19]) of 165.46%, an Activity (H4 [20]) of 181.32% and an Activity (H4 [21]) of 110.18%. For the same molecule, the Activity (H4 [22]) was 57.79%, the Activity (H4 [23]) was 79.7% and the Activity (H4 [7]) was 104.43%. It also gave an Activity (H4 [8]) of 115.5%, an Activity (H4 [9]) of 115.35% and an Activity (H4 [10]) of 102.15%. For the same molecule, the Activity (H4 [24]) was 134.45% and the Activity (H4 [25]) was 146.82%.

Source: ChEMBL document CHEMBL1145471, “Small molecule regulators of autophagy identified by an image-based high-throughput screen” (Proc Natl Acad Sci U S A, 2007)
